≈ marks a conversion by molar mass, not a printed value. Calls of active or inactive are those of the source. The calls are words filed in the database; no cut-off is given here.

Experiment [1] has as its system PC-12. The experiment can be described thus: Induction of neurite outgrowth in rat PC12 cells incubated for 96 hrs by phase contrast microscopy. The class given is functional, cell-based. Summed up:
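PC12 cells grown at 37 °C in DMEM with 5% FBS and 5% horse serum, then dissociated with 1 mM EGTA in PBS for 15 min. Seeded at 3 × 10^4 cells/well on poly-L-lysine. After 24 h, switched to 1% FBS/1% HS with test compounds at various concentrations and no NGF, for 96 h. NGF 100 ng/mL served as positive control. Neurite-bearing cells: process ≥ cell-body diameter, as % of ≥100 cells × 3 fields × 6 wells. Triplicate.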

The subject of experiment [2] is PC-12. The experiment can be described thus: Stimulation of NGF-mediated neurite outgrowth in rat PC12 cells incubated for 96 hrs by phase contrast microscopy. The note with it: for EC50: PC-12, 96 h. The class given is functional, cell-based. The gist of the method: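 PC12 cells cultured and dissociated with EGTA as above, then plated on poly-L-lysine at 3 × 10^4 cells/well. After 24 h, exposed for 96 h to 20 ng/mL NGF plus graded compound concentrations in 1% FBS/1% HS. Phase-contrast count of cells with neurites ≥ soma diameter, as % of ≥100 cells per field (3 fields/well, 6 wells/sample). Triplicate runs. EC50 from linear or nonlinear concentration–response regression.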

Consider `C=CC(=C)CC[C@]1(C)[C@H](C)C[C@H](OC)[C@@]2(C=O)C(C=O)=C[C@H](OC(=O)C(C)CC)C[C@@H]12` (stereo partly specified), for which the outcome in the experiment with PC-12 [1] and with PC-12 [2] was inactive.
For `C=CC(=C)CC[C@]1(C)[C@H](C)CC[C@@]23C(=CC(=O)C[C@@H]12)[C@@H](OC(=O)CCC)O[C@H]3OC(C)=O`, the outcome in the experiment with PC-12 [1] and in the experiment on PC-12 [2] was inactive.
Turning to `C=CC(=C)CC[C@]1(C)[C@H](C)CC[C@@]23[C@H](OC(C)=O)O[C@H](OC(C)=O)[C@@H]2CC(=O)C[C@@H]13`, the outcome in the experiment on PC-12 [1] and with PC-12 [2] was inactive.
As to `C=CC(=C)CC[C@]1(C)[C@H](C)CC[C@@]23C(=C[C@H](OC(=O)C(C)CC)C[C@@H]12)[C@@H](OC(=O)CCC)O[C@H]3OC(C)=O` (stereo partly specified), the result in the experiment with PC-12 [1] and in the experiment with PC-12 [2] was inactive.
The term EC50 denotes the midpoint of the concentration-response curve. Read a low EC50 as a more potent agent. Regarding `C=CC(=C)CC[C@]1(C)[C@H](C)C[C@H](OC)[C@@]23C(=C[C@H](OC(=O)CCC)C[C@@H]12)[C@@H](OC(=O)CCC)O[C@H]3OC(C)=O`, the result in the experiment on PC-12 [1] was inactive. In the experiment on PC-12 [2], the Activity entry was “Dose-dependent effect” and the EC50 stood at 20.2 µg/mL (≈ 36.9 µM).
As for `C=CC(=C)CC[C@]1(C)[C@H]2C[C@H](OC(=O)C(C)CC)C=C3[C@H](OC)O[C@H](OC(C)=O)[C@@]32[C@H](O)C[C@@H]1C` (stereo partly specified) [CASEAMEMBRIN B], in the experiment with PC-12 [1], the result was inactive. Further, in the experiment on PC-12 [2], the Activity entry is “Dose-dependent effect” and the EC50 was determined as 7.5 µg/mL (≈ 15.3 µM).
As to `C=CC(=C)CC[C@]1(C)[C@H](C)C[C@H](OC)[C@@]23C(=C[C@H](OC(=O)C(C)CC)C[C@@H]12)[C@@H](OC)O[C@H]3OC(C)=O` (stereo partly specified), the outcome in the experiment on PC-12 [1] was inactive. Also, in the experiment on PC-12 [2], the Activity entry was “Dose-dependent effect” and a half-maximal effect (EC50) was put at 4 µg/mL (≈ 7.93 µM).
On to `C=CC(=C)CC[C@]1(C)[C@H](C)C[C@H](OC)[C@@]23C(=CC(=O)C[C@@H]12)[C@@H](OC(C)=O)O[C@H]3OC(C)=O`, for which the result in the experiment on PC-12 [1] was inactive. Also, in the experiment on PC-12 [2], the Activity entry is “Dose-dependent effect” and a half-maximal response (EC50) required 2.5 µg/mL (≈ 5.6 µM).
Take `C=CC(=C)CC[C@]1(C)[C@H](C)C[C@H](OC)[C@@]23C(=C[C@@H](OC(C)=O)C[C@@H]12)[C@@H](OC)O[C@H]3OC(C)=O`: the result in the experiment with PC-12 [1] was inactive. In the experiment with PC-12 [2], the Activity result was “Dose-dependent effect” and it took 2.4 µg/mL (≈ 5.19 µM) to reach a half-maximal effect (EC50).
Consider `C=CC(=C)CC[C@]1(C)[C@H](C)C[C@H](OC)[C@@]23C(=C[C@H](OC(=O)C(C)CC)C[C@@H]12)[C@@H](OC(=O)CCC)O[C@H]3OC(C)=O` (stereo partly specified), for which the outcome in the experiment with PC-12 [1] was inactive. In the experiment on PC-12 [2], the Activity result was “Dose-dependent effect” and a half-maximal response (EC50) required 12.7 µg/mL (≈ 22.6 µM).

(Values after ChEMBL document CHEMBL3352130, “Bioactive clerodane diterpenoids from the twigs of Casearia balansae” (J Nat Prod, 2014).)
